Test results from ChEMBL document CHEMBL4513216, “Probing the Open Global Health Chemical Diversity Library for Multistage-Active Starting Points for Next-Generation Antimalarials” (ACS Infect Dis, 2020).

Test: Toxicity liver stage against HepG2, at 10uM
Format: cell-based
Parameters: test concentration 10 uM, cell line HepG2-A16-CD81EGFP
Conditions: human, HepG2-A16-CD81EGFP cells; read-out: INHIBITION
Procedure, shortened: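 Uninfected HepG2-A16-CD81EGFP cells, 3 × 10^3 per well, 1536-well, plated on prespotted compound at 10 μM final, parasite-free screening media added to match infected plates; puromycin 10 μM positive, DMSO 0.5% negative; run in parallel with 48 h PbLuc assay at 37 °C, 5% CO2; viability by CellTiter-Glo luminescence, normalized to controls.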

Structure (SMILES) | cytotoxicity at 10 µM [%]
CC1CN(Cc2ccccn2)CCN1c1ccc2nncn2n1 (configuration not stated) | -1.07
Cc1cc(N(C)CC2COc3ccccc3O2)nc(C)n1 (configuration not stated) | 38.7
CSc1nccc(N2CCC3(CCCN(CCc4ccccc4)C3)C2)n1 (configuration not stated) | 16.2
CCCN1CCN(C(=O)CCn2nc(C(F)(F)F)c(Br)c2C)CC1 | -8.71
CC(=O)N1CCn2c(C(=O)N(C)C)cnc2C1 | 1.54
CCn1nc(C)c(CCNC(=O)C2CCCN(C(C)=O)C2)c1C (configuration not stated) | -20.8
O=C1CC(c2ccncc2)C2(CCN(CCO)CC2)N1 (configuration not stated) | -3.4
COc1ccc(C(=O)NCc2ccc(C(=O)O)o2)cc1 | -0.806
O=C(CN1CCN(CC(O)C2CC2)CC1)NCc1ccccc1 (configuration not stated) | 6.03
CC(C)c1nnc2n1CCN(CC(=O)N1CCc3ccccc3C1)C2 | -5.92
Cc1ccc(CNC(=O)N(C)Cc2ccc([S+](C)[O-])cc2)s1 (configuration not stated) | 6.75
CS(=O)(=O)N1CCc2[nH]nc(Cc3cccs3)c2C1 | 1.44
CCO[C@H]1C[C@@H](O)C12CCN(S(=O)(=O)c1ccccc1OC)CC2 | 2.01
CC1(NC(=O)CNC(=O)C(C)(C)C)CCc2ccccc2C1 (configuration not stated) | -3.67
O=C(Cc1c(F)cccc1Cl)Nc1cc(N2CCCC2)ncn1 | -2.85
O=C(C1=CCCC1)N1C[C@H]2CCC[C@@]2(COCc2ccncc2)C1 | 2.78
COc1cccc(C2SCC(=O)Nc3ccsc32)c1 (configuration not stated) | 2.77
COCC1c2nnn(CC3CC3)c2CCN1C(=O)c1ccnnc1 (configuration not stated) | -7.44
O=S(=O)(c1cccnc1)N1CCN(CCn2ccnc2)CC1 | -31.2
C[C@H](NC(=O)C1(N(C)Cc2ccccc2)Cc2ccccc2C1)C(N)=O | 0.521
CN(C)CCCN1CC2(CCN(C(=O)C3(C)CCCCO3)CC2)OC1=O (configuration not stated) | -8.76
Cc1ccc(NC2CCN(C(=O)CCCn3ccnc3C)CC2)nn1 | -11.8
Cn1ncc(C(=O)N2CCOCC2)c1Cl | 8.93

Structure (SMILES) | cytotoxicity at 10 µM [%]
Cn1c(C(=O)NCC2(N)CCCC2)cc2ccccc21 | 7.8
CCN(CC)CCN1CCO[C@H]2[C@@H](OCc3ccncc3)CC[C@@H]21 | -4.65
O=C(Nc1ccccc1)c1ccc(NCc2nccs2)nn1 | 5.62
Cc1occc1C(=O)N1CCc2c(COCC3CC3)cncc2C1 | -0.799
Cc1cc(NCc2cc3n(n2)CCCN(C(=O)C2CCC2)C3)ncn1 | -136
Cc1cnc(Nc2cccc(C3CCCN3C(=O)CO)n2)s1 (configuration not stated) | -30.6
O=C(NCc1cccs1)c1[nH]nc2c1CS(=O)(=O)CC2 | 1.41
O=C(c1cc2cc(F)ccc2[nH]1)N1CCC(Nc2ccc(F)cc2)CC1 | -7.36
O=S1(=O)COCCN1CCOc1ccc(F)cc1 | -0.505
Cc1cc(C)c(C(=O)N2CCn3nc(C(=O)NCCN(C)C)cc3C2)[nH]1 | -0.53
O=C(NCc1ccccn1)NC1CCCN(c2ncccn2)C1 (configuration not stated) | 6.21
O=S(=O)(C1CC1)N1CCOC2(COCCN(c3ncccn3)C2)C1 (configuration not stated) | 8.55
Cc1cc(C)n(CC2CN(c3nnc(C)c(C)c3C#N)CCO2)n1 (configuration not stated) | -18.2
Cc1ccc(-n2nnc(C(=O)NS(C)(=O)=O)c2C2CC2)cc1 | -13.9
CCOC(=O)CN1CCC(C(=O)c2cc(F)ccc2F)CC1 | -8.11
COC(=O)[C@@H](NC(=O)c1coc(COc2cccc(F)c2F)n1)C(C)C | 1.31
Cn1cccc1C(=O)N1Cc2c(CN3CCCCC3)nn(C)c2C1 | 1.25
Cc1cccc(S(=O)(=O)N2C[C@@H]3C[C@H](C(=O)NC4CCC4)[C@H](C2)O3)c1 | -1.74
NC(=O)c1ccnc(N2CCCC(CO)(Cc3ccccc3)C2)c1 (configuration not stated) | 11.6
O=C(NCc1ccnc(O)c1)NCC1CCCC1 | 3.57
Cc1ccc(-c2nc(CNS(=O)(=O)N(C)C)[nH]c2-c2ccccn2)cc1 | -0.678
CC(=O)N[C@@H]1CN(C2CCN(c3cccc(C)c3C)CC2)C[C@H]1C(C)C | -11.7
O=C1CC(NCc2cnc(C3CCCCC3)nc2)CN1c1ccccc1 (configuration not stated) | -6.8

Structure (SMILES) | cytotoxicity at 10 µM [%]
Cc1cc(C)cc(CN2CCC3(CC2)CC(Nc2ncccn2)CO3)c1 (configuration not stated) | 5.39
NCCN1CCC(c2nnc(Cn3ccnc3)n2C2CC2)CC1 | -3.07
Cc1nn(C)c(C)c1C1CCCN1CCOc1ccccc1C#N (configuration not stated) | 8.13
COc1ccc(CC(=O)N2CCCC(n3cc(C)cn3)C2)c(OC)c1 (configuration not stated) | -8.66
COCCOCC(=O)NCc1ccc(N(C)C)nc1 | 8.87
N#Cc1c(SCCN2CCCCCC2)sc2c(O)cc(O)nc12 | -10.5
CC(C)NC(=O)CN1CCC(c2cccc(F)c2)C1 (configuration not stated) | 0.103
c1ccc(-c2noc(CN3CCc4c(ncn4C4CC4)C3)n2)nc1 | -5.11
Cc1cnc2[nH]c(C(F)(F)F)c(CN3CCOCC3)c2c1 | 11.7
CC(=O)NCc1cccc(-n2ccnc2-c2cccc(C(=O)O)c2)c1 | -2.29
CC(C)N1CCC(Cc2cncc(-c3ccccc3C(=O)O)n2)CC1 | 0.822
CN(Cc1cc(=O)c(O)co1)C1CCCN(c2ccccc2)C1 (configuration not stated) | -3.17
Cc1ccc(NC(=O)N2CCOC(C)(c3cnn(C)c3)C2)c(C)c1 (configuration not stated) | 6.05
O=C(CN1CCOCC1)Nc1ccc(C(F)(F)F)cc1Cl | 4.72
CC(C)CCN1Cc2c(C(=O)N3CCCC3)nn(C)c2C1 | -0.173
CCO[C@@H]1CC[C@H]2[C@H]1OCCN2CC1CCOCC1 | 10.8
CCc1nc(CCNc2ncccc2S(N)(=O)=O)sc1C | -3.23
CNC(=O)C1(CCCc2ccccn2)CN(Cc2nccn2C)C1 | -1.23
Cc1nc(CC(=O)N2CCCCC2Cn2cccn2)cs1 (configuration not stated) | -1.55
CCC(CNC(=O)c1cncc(Br)c1)N1CCc2ccccc2C1 (configuration not stated) | 13.4
CC(C)(O)CN1CCN(C(=O)c2ccc(Cl)c3cccnc23)CC1 | -9.19
CN(CC(=O)N1CCCC1)Cc1nc2c(cnn2C)c(=O)[nH]1 | -1.38
Cc1ccc(N(Cc2ccco2)C(=O)Cc2cc(=O)n(C)[nH]2)cc1 | -152

Structure (SMILES) | cytotoxicity at 10 µM [%]
COc1ccc(-c2cn(CCSc3ncn[nH]3)nn2)cn1 | 3.36
Cc1c(Cl)cccc1NCc1nc2n(n1)CCCCC2 | 10.6
O=C1CN(C(=O)c2ccc(F)cc2)CC(O)CN1Cc1cccs1 (configuration not stated) | -67.7
Cn1cc(CN2CCc3c(nnn3C)C2COCc2ccccc2)cn1 (configuration not stated) | -126
c1cnc2c(c1)cc([C@@H]1CCCO1)n2CCN1CCCCC1 | -25.9
N#Cc1ccc(N2CCN(c3ncccn3)CC2)c(C(F)(F)F)c1 | 36.3
Cc1cc(N2CCN(Cc3cn(C)nc3C)CC2)cc(C2CCCN2)n1 (configuration not stated) | 0.525
CN(CCC(F)(F)F)C(=O)C1CCCN1C(=O)OC(C)(C)C (configuration not stated) | -0.653
O=C(c1nccc2ccccc12)N(Cc1ccco1)CC1CCCO1 (configuration not stated) | -6.25
CCc1nc(C)ncc1C(=O)N1CCCC(n2nc(C)nc2C)C1 (configuration not stated) | -8.47
Cc1nc2c(c(C)c1CC(=O)NCc1ccccc1F)c(=O)[nH]n2C | -5.52
CN1CCC(c2nnc(CN3CCCC3)n2C2CC2)CC1 | -11.4
O=C(NCc1ccccn1)C1CN(c2nc3ccccc3s2)CCN1 (configuration not stated) | -42.8
Cc1noc(C)c1CNC(C(=O)N1CCOCC1)C(C)C (configuration not stated) | 4.55
CCS(=O)(=O)NCCNC(C)(C)c1nc(C)cs1 | -0.396
N#Cc1nccnc1N1CCC(COCc2ccccc2)C1 (configuration not stated) | 7.78
CN1CCC(NC(=O)Nc2ccc(F)c(-n3cccc3)c2)C1=O (configuration not stated) | -135
O=c1cc(Cn2ccnc2)nc2n1CCCN(S(=O)(=O)C1CC1)C2 | 7.95
Cc1nn(C)c2c(N3CCN(C(=O)C4CC4)CC3)ncnc12 | 9.02
CCc1cnccc1C(=O)NC1CCN(Cc2ccccc2F)CC1 | -4.35
OC1(CNCCN2CCCc3ccccc32)CCNC1 (configuration not stated) | 7.03
CCN1CCCC2(CCN(Cc3nnc(C4CC4)o3)C2)C1=O (configuration not stated) | 1.56
CN(CCc1noc(C2CC2)n1)C(=O)CN1C(=O)COc2ccccc21 | -141

Structure (SMILES) | cytotoxicity at 10 µM [%]
CCC(C)(CC(=O)O)NC(=O)Cc1ccccc1Br (configuration not stated) | 1.29
Cn1nc(CNC(=O)NCc2ccc(Cl)cc2)c2c1CCOC2 | 2.81
CC(C)c1nn(C)c(N(C)C)c1CNC(C)c1ccc2c(c1)OCO2 (configuration not stated) | -4.49
CCn1nc2c(cc1=O)CN(CC(=O)N(C)c1nccs1)CC2 | -4.58
CC(C)(C)OC(=O)NC(C)(C)c1noc(CN2CCCCC2)n1 | 7.57
O=S(=O)(C1CC1)N1CCc2ncc(Cn3cccn3)n2CC1 | 9.58
Cc1n[nH]c(C)c1-c1nccnc1CC1CCCN(C)C1 (configuration not stated) | -18.3
Cc1cc(NC(=O)NCC(c2ccc(C)o2)N2CCOCC2)n(C)n1 (configuration not stated) | -32.5
COc1ccc(CNC2CCCN(Cc3noc(C)n3)C2)cc1F (configuration not stated) | -12.5
CN(C)c1ccc(C2CCN(c3cnccn3)CC2)nc1 | -11.2
CSc1ncc(C(=O)N2CCC(O)(CN3CCOCC3)C(C)(C)C2)cn1 (configuration not stated) | -2.16
Cc1cnn(CCC(=O)N2CCC(Nc3cccnn3)CC2)c1 | -8.11
Cc1csc(CN2CCn3c(COc4cccnc4)cnc3C2C)n1 (configuration not stated) | -98.4
CCOc1ccc(CN2CCCC(c3nn(C)c(=O)n3CC)C2)cn1 (configuration not stated) | -2.85
O=C1NCCCCC1SCc1coc(-c2cccc(F)c2)n1 (configuration not stated) | 7
COc1ccc(N2CCCN(C(=O)Cc3csc(C)n3)CC2)cc1 | 3.91
O=C1CCC(=O)N1Cc1ccc(C(=O)N2CCCC2c2cccs2)cc1 (configuration not stated) | 2.8
O=C(NC1CC1)c1cnc2n1CCCC2 | -6.81
Cc1cc(C)n(-c2ccc(N3CCC(O)CC3)nc2)n1 | -5.08
COc1ccccc1CCN1CCCC(CN(C)Cc2ccc(C)o2)C1 (configuration not stated) | -0.813
